Laboratory results taken from BindingDB's records for doi:10.1021/jm049010r (University of Florida, 2005).

Molecular target: Melanocortin receptor 4 (Mus musculus, UniProt P56450)
Assay: Effective concentration for mouse Melanocortin-4 receptor
Outline: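 HEK-293 cells stably expressing mouse melanocortin receptors (G418-selected) were transiently transfected with a CRE/β-galactosidase reporter. Lysates were incubated with ONPG at 37° and read at OD405. Signals were normalized to relative protein (OD595) and to forskolin response. EC50 came from nonlinear least-squares fits of duplicate experiments in quadruplet or more.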

Melanocortin receptor 4, sequence (P56450 whole entry): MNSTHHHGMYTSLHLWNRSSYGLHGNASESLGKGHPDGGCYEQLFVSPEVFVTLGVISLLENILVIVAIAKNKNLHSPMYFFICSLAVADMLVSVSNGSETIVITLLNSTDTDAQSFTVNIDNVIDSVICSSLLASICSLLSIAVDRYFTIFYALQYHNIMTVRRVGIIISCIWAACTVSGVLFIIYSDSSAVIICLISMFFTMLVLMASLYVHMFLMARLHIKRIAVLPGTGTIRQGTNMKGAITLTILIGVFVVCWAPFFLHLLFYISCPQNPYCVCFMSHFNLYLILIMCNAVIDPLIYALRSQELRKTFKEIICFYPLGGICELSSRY

SMILES | EC50 [nM]
C[C@@H]1NC(=O)[C@H](CC(N)=O)NC(=O)[C@H](Cc2c[nH]c3ccccc23)NC(=O)[C@H](CCCNC(=N)N)NC(=O)[C@@H](Cc2cccc3ccccc23)NC(=O)[C@H](Cc2cnc[nH]2)NC(=O)[C@@H](NC(=O)[C@@H](N)Cc2ccc(O)cc2)CC(=O)N([C@@H](Cc2ccc(O)cc2)C(N)=O)C(C)(C(=O)O)NC(=O)[C@H](Cc2ccccc2)NC1=O (some centres not stated) | 0.57
C[C@@H]1NC(=O)[C@H](CC(N)=O)NC(=O)[C@H](Cc2c[nH]c3ccccc23)NC(=O)[C@H](CCCNC(=N)N)NC(=O)[C@@H](Cc2ccc(-c3ccccc3)cc2)NC(=O)[C@H](Cc2cnc[nH]2)NC(=O)[C@@H](NC(=O)[C@@H](N)Cc2ccc(O)cc2)CC(=O)N([C@@H](Cc2ccc(O)cc2)C(N)=O)C(C)(C(=O)O)NC(=O)[C@H](Cc2ccccc2)NC1=O (some centres not stated) | 0.57
